The values that follow come from paper PMC4382465 (The Journal of antibiotics, 2014).

SMILES strings stand for the structures. In brackets after ≈: the same amount, converted by molar mass. Where two headings read alike, the source gives them in different places.

For one data set, the system named is Mtb. In words: Micro dilution broth checkerboard. Type of data set: cell-based, Mycobacterium tuberculosis.
Data set [1] concerns HepG2 human hepatoblastoma cells. In words: Cytotoxicity assay. Type of data set: cell-based. The settings on record: HepG2, read-out: IC50 μg/mL HepG2 cells.
The target of another data set is T1, MurX (Mycobacterium tuberculosis, UniProt P9WMW7).
T1 sequence (P9WMW7 1-359): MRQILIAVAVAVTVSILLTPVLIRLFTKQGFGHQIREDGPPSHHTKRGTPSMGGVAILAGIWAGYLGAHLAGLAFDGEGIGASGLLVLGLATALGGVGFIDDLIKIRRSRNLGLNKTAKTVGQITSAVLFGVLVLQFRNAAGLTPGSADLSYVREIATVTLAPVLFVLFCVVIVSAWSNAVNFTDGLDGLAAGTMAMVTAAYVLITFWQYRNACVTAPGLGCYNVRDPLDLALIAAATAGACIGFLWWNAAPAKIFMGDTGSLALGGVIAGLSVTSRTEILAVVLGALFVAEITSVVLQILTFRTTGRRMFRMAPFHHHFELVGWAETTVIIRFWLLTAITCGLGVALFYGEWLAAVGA
The experiment in a line: MurX enzyme inhibitory assay. Type of data set: biochemical, M. tuberculosis.

The subject of data set [2] is non-replicating M. tuberculosis H37Rv (pFCA-luxAB). The experiment in a line: microbe, parasite or virus in culture. Type of data set: cell-based. The settings on record: Mycobacterium tuberculosis, read-out: MIC μg/mL (LORA).
In a further data set the test system is M. tuberculosis. Type of data set: cell-based, Mycobacterium tuberculosis. The settings on record: for time to kill 50% of Mtb: 2× MIC: rifampicin 0.4, INH 1.0 (so in the source); for time to kill 50% of Mtb / time to kill Mtb completely (100%): UT-01320 3.0 μg/mL; for time to kill Mtb completely (100%): 2× MIC: capuramycin 24.0 μg/mL.
The next data set addresses E. coli RNA polymerase (Escherichia coli, UniProt P0A8T7+P0A8V2). In words: RNA polymerase assay. Type of data set: biochemical.
The test system of a further data set is M. tuberculosis H37Rv. The experiment in a line: MIC, microplate alamar blue assay. Type of data set: cell-based. The settings on record: Mycobacterium tuberculosis. (Alamar Blue is a resazurin reagent that responds to reducing activity.)
For data set [3], the system named is electron transport systems. The experiment in a line: Inhibition of electron transport systems. Type of data set: cell-based.
Data set [4] concerns the target bacterial RNA polymerases. In words: RNA polymerase assays, enzyme not given. Type of data set: biochemical. Conditions: read-out: IC50, bacterial RNA polymerases; abstract.
Another data set is described as follows: Cytotoxicity assay. The settings on record: monkey, Vero monkey kidney cells (ATCC CCL-81). Type of data set: cell-based. The method in brief: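 Vero kidney cells grown in 96-well plates in ATCC-formulated Eagle's Minimum Essential Medium and exposed to test compound. Each plate includes reference drugs of known toxicity as controls. Cytopathic effect is read by MTT assay after incubation, and IC50 is reported.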

The test system of a further data set is E. faecium ATCC 349. In words: MIC, broth dilution. Type of data set: cell-based. The settings on record: Enterococcus faecium, ATCC349.
The next data set has as its system E. coli ATCC 25019. The experiment in a line: MIC, broth dilution. Type of data set: cell-based. Conditions: Escherichia coli, ATCC25019.
The test system of a further data set is menaquinone biosynthesis. Type of data set: biochemical.
A further data set deals with M. smegmatis ATCC607. In words: MIC, broth dilution. Conditions: M. smegmatis ATCC607, broth dilution method. Type of data set: cell-based, Mycobacterium smegmatis. (In general: Dilution methods test growth across graded concentrations, often in twofold steps.)
The target of another data set is DNA gyrase (Escherichia coli, UniProt P0AES4+P0AES6). In words: DNA topoisomerase II - DNA supercoiling assay. Type of data set: biochemical.
For data set [5], the target named is T2, Mtb serine/threonine kinase PKnA (Mycobacterium tuberculosis, UniProt P9WI83).
T2 sequence (P9WI83 1-431): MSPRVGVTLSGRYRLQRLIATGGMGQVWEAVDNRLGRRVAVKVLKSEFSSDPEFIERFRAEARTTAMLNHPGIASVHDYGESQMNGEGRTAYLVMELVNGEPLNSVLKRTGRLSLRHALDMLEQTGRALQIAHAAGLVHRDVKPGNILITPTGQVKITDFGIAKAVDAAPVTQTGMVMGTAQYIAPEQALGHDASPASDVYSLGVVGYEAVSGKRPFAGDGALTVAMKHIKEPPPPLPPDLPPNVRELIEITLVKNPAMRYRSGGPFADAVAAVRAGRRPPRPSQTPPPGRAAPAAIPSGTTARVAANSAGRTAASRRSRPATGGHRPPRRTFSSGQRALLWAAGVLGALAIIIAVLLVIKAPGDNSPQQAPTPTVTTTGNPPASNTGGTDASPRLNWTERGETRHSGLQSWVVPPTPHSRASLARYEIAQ
The experiment in a line: Ser/Thr protein kinase assay. Type of data set: biochemical, M. tuberculosis.

For data set [6], the target named is Mtb serine/threonine kinase PknB (Mycobacterium tuberculosis, UniProt P9WI81). In words: Ser/Thr protein kinase assay. Type of data set: biochemical, M. tuberculosis.
The subject of another data set is P. aeruginosa ATCC 27853. In words: MIC, broth dilution. The settings on record: Pseudomonas aeruginosa, ATCC27853. Type of data set: cell-based.
A further data set has as its target S. aureus RNA polymerase (Staphylococcus aureus, UniProt P47768+Q2G0N5). The experiment in a line: RNA polymerase assay. Type of data set: biochemical.
Data set [7] deals with M. smegmatis RNA polymerase (Mycolicibacterium smegmatis, UniProt A0QS66+P60281). In words: RNA polymerase assay. Type of data set: biochemical.

Sequence of E. coli RNA polymerase (P0A8V2 whole entry): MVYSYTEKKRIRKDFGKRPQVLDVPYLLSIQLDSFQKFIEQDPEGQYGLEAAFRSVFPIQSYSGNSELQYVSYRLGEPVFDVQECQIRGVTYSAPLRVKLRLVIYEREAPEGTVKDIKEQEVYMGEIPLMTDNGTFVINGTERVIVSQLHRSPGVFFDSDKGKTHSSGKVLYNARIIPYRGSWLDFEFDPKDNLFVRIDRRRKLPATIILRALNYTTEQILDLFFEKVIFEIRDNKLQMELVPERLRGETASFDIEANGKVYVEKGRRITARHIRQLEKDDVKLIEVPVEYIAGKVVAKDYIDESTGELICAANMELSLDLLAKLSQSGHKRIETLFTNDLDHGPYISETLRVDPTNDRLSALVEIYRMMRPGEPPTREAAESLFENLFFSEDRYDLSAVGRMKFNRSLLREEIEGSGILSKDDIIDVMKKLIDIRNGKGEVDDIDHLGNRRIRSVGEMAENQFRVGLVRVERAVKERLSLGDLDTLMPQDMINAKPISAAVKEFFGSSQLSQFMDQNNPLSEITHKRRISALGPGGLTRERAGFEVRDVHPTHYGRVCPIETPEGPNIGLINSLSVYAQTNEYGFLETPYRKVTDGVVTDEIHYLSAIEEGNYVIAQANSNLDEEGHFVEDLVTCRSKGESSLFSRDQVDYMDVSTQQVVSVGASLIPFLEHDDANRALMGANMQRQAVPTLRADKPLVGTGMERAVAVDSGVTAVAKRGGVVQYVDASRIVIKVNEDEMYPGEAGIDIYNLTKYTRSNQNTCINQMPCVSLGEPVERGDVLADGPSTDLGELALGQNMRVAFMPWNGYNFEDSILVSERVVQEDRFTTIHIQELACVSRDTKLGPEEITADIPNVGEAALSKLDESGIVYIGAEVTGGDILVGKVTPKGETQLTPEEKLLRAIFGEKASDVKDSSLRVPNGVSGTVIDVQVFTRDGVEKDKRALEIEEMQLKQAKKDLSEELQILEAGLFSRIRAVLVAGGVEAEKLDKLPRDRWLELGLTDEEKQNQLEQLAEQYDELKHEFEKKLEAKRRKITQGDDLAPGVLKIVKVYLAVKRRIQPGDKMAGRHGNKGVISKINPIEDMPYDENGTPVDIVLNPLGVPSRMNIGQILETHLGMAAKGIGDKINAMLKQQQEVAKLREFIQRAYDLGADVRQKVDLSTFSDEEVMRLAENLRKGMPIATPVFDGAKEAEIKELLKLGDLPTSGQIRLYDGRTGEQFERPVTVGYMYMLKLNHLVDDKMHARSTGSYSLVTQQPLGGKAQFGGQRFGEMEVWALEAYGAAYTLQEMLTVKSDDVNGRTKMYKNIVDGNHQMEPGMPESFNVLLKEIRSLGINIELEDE
Sequence of E. coli RNA polymerase (P0A8T7 whole entry): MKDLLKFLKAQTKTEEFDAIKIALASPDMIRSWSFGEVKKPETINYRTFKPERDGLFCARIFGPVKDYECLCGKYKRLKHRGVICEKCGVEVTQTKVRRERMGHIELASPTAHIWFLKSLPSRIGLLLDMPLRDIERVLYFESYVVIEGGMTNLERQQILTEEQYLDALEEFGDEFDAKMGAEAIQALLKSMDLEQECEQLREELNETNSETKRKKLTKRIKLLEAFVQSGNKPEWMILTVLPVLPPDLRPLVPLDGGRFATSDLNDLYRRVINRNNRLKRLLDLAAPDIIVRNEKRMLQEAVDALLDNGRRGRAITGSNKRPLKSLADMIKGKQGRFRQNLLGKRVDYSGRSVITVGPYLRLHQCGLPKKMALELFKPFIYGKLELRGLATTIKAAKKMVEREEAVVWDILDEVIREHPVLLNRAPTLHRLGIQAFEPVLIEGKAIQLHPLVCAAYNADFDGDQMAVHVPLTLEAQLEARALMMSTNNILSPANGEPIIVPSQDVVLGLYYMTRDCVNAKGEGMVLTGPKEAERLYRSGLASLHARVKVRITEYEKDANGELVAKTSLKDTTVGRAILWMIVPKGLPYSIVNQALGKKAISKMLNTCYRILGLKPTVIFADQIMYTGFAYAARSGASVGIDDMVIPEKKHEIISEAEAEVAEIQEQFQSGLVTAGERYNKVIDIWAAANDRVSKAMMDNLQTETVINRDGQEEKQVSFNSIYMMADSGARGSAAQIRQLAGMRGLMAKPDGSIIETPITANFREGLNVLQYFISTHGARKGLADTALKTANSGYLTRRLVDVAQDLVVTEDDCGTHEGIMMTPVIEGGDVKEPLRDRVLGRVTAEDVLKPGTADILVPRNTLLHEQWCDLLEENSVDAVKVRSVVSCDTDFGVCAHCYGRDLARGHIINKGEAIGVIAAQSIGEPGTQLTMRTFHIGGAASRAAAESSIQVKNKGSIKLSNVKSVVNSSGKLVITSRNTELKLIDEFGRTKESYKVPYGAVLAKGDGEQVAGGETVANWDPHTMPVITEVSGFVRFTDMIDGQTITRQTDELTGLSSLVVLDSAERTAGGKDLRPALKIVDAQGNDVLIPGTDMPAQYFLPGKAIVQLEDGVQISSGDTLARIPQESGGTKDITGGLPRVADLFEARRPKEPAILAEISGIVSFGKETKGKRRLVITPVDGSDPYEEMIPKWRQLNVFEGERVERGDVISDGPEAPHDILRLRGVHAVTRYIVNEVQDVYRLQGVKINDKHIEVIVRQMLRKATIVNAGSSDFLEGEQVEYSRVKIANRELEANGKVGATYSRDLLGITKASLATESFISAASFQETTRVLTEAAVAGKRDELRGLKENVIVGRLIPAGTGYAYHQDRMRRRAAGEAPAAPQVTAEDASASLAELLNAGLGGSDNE
Sequence of E. coli RNA polymerase (P0A7Z4 whole entry partner): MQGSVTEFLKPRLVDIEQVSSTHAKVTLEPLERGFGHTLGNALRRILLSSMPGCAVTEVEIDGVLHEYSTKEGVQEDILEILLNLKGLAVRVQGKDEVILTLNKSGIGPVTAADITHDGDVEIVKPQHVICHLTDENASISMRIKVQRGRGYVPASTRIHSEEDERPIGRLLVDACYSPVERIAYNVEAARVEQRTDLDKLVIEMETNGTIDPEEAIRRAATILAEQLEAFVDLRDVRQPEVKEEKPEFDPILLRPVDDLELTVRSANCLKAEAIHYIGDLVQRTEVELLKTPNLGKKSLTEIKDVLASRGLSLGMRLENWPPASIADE
Sequence of E. coli RNA polymerase (P0A800 whole entry partner): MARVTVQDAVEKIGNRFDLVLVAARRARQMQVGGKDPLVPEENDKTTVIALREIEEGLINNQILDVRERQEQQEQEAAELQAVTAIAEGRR
Sequence of DNA gyrase (P0AES4 whole entry, one chain of several): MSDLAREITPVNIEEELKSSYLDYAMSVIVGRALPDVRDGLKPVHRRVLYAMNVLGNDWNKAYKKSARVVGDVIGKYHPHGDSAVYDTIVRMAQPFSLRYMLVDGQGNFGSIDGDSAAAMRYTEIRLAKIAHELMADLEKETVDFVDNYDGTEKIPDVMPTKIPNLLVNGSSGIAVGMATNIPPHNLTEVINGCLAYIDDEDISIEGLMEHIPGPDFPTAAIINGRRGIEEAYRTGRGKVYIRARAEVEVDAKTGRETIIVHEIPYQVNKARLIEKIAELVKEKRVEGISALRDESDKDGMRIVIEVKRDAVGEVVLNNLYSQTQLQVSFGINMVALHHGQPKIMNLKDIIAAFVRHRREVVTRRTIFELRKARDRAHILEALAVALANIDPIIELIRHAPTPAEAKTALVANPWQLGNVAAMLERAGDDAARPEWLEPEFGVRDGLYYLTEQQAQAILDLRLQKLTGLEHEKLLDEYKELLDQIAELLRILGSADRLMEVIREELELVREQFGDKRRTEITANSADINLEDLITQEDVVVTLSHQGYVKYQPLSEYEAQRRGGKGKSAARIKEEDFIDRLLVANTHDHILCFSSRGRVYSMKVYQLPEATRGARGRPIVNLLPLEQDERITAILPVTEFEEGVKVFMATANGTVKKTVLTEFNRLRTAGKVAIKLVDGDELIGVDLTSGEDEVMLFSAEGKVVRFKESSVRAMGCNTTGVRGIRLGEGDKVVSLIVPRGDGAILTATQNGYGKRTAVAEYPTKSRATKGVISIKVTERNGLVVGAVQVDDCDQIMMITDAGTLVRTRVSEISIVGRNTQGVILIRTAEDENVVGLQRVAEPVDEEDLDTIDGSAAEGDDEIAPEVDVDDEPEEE
Sequence of Mtb serine/threonine kinase PknB (P9WI81 whole entry): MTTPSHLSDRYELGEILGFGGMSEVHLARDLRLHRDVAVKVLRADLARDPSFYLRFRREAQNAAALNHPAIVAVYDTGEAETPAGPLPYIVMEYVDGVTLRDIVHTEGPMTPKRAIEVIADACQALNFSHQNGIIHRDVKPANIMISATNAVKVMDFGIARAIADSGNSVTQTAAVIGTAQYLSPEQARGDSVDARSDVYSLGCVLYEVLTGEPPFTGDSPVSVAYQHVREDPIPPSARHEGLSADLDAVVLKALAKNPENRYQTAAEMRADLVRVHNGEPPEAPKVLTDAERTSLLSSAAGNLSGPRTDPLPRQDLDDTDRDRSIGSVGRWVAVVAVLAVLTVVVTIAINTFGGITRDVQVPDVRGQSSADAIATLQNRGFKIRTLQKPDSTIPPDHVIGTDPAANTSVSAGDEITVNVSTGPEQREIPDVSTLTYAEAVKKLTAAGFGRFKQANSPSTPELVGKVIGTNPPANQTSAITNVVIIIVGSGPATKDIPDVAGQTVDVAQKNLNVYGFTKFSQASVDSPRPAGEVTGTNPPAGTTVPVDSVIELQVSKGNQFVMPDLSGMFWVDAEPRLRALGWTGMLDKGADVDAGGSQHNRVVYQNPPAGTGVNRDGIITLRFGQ

With `COC1C(O)C(n2ccc(=O)[nH]c2=O)OC1C(OC1OC(C(=O)Nc2ccc(F)c(F)c2)=CC(O)C1O)C(N)=O` (stereo not drawn) [SQ 641 (2), 6-{Carbamoyl-[5-(2,4-dioxo-3,4-dihydro-2H-pyrimidin-1-yl)-4-hydroxy-3-methoxy-tetrahydro-furan-2-yl]-methoxy}-4,5-dihydroxy-5,6-dihydro-4H-pyran-2-carboxylic acid (3,4-difluoro-phenyl)-amide], the “MIC (μg/mL) CA and CB (concentration in combination)” value with Mtb (pair SQ 641 0.10 + UT-01320 0.08), in the data set with Mtb (pair SQ 641 0.10 + UT-01320 0.16), with Mtb (pair SQ 641 0.10 + UT-01320 0.32), in the data set on Mtb (pair SQ 641 0.10 + UT-01320 0.645) and with Mtb (pair SQ 641 0.10 + UT-01320 1.29) was 0.10 µg/mL each time. Also, the IC50 was more than 400 µg/mL in [1] and 98 nM against MurX. Besides, the MIC in [2] is more than 100 µg/mL.
For the compound `CO[C@H]1/C=C/O[C@@]2(C)Oc3c(C)c(O)c4c(O)c(c(/C=N/N5CCN(C)CC5)c(O)c4c3C2=O)NC(=O)/C(C)=C\C=C\[C@H](C)[C@H](O)[C@@H](C)[C@@H](O)[C@@H](C)[C@H](OC(C)=O)[C@@H]1C` [Rifampicin (RFP), Rifampicin], the “time to kill 50% of Mtb” value in the data set on M. tuberculosis is reported as “over 7 days”. For the same compound, the IC50 in data set [1] was more than 400 µg/mL; on E. coli RNA polymerase it was 120 nM. Further, the MIC with M. tuberculosis H37Rv and with M. tuberculosis H37Rv (read-out: MIC μg/mL (MABA)) was 0.2 µg/mL (≈ 0.243 µM) in each case.
On to `NNC(=O)c1ccncc1` [Isoniazid (INH), Isoniazid], for which the IC50 in [1] was more than 400 µg/mL. Also, the MIC is 0.04 to 0.1 µg/mL (≈ 0.292 to 0.729 µM) in the data set on M. tuberculosis H37Rv, 0.04 to 0.1 µg/mL (≈ 0.292 to 0.729 µM) in the data set with M. tuberculosis H37Rv (read-out: MIC μg/mL (MABA)) and more than 100 µg/mL in data set [2].
Turning to `CC[C@@H](CO)NCCN[C@@H](CC)CO` [Ethambutol (EMB), Ethambutol], the IC50 in data set [1] is more than 400 µg/mL. The values for the MIC (in the data set on M. tuberculosis H37Rv (read-out: MIC μg/mL (MABA)); in data set [2]) were 0.78 µg/mL (≈ 3.82 µM) and more than 100 µg/mL, respectively.
As for `COC1C(O)C(n2ccc(=O)[nH]c2=O)OC1C(OC1OC(C(=O)NC2CCCCNC2=O)=CC(O)C1O)C(N)=O` (stereo not drawn) [Capuramycin (1), 6-{Carbamoyl-[5-(2,4-dioxo-3,4-dihydro-2H-pyrimidin-1-yl)-4-hydroxy-3-methoxy-tetrahydro-furan-2-yl]-methoxy}-4,5-dihydroxy-5,6-dihydro-4H-pyran-2-carboxylic acid (2-oxo-azepan-3-yl)-amide], the “time to kill Mtb completely (100%)” value in the data set with M. tuberculosis came out at 2 days. Also, in the data set with M. tuberculosis (in 1 day, 24.0 μg/mL (2× MIC)), the “log10 CFU/mL reduction” value is recorded as not below 3.0 log10 CFU/mL. Further, the IC50 in data set [1] was more than 400 µg/mL; at MurX, 127 nM. In addition, in [2], the MIC was more than 100 µg/mL.
Take `COC1C(C(OC2OC(C(=O)NC3CCCCNC3=O)=CC(O)C2O)C(N)=O)OC(n2ccc(=O)[nH]c2=O)C1OC` (stereo not drawn) [UT-01320 (3), 6-{Carbamoyl-[5-(2,4-dioxo-3,4-dihydro-2H-pyrimidin-1-yl)-3,4-dimethoxy-tetrahydro-furan-2-yl]-methoxy}-4,5-dihydroxy-5,6-dihydro-4H-pyran-2-carboxylic acid (2-oxo-azepan-3-yl)-amide]: the “time to kill Mtb completely (100%)” value in the data set on M. tuberculosis is reported as not above 5 days. The “time to kill 50% of Mtb” value in the data set on M. tuberculosis was not above 3 days. Further, the “time to kill 100% of Mtb” value with M. tuberculosis (4× MIC: UT-01320 6.0 μg/mL) is not above 3 days. In data set [3], the “inhibition of electron transport systems” value is on record as “did not inhibit”. The IC50 in [4] is 100 to 150 nM; in [1], more than 400 µg/mL; in the data set “Cytotoxicity assay”, more than 400 µg/mL; against MurX, more than 100000 nM; against E. coli RNA polymerase it was 100 to 150 nM; against S. aureus RNA polymerase, 100 to 150 nM. The same compound gave an IC50 in data set [7] of 100 to 150 nM. In addition, the MIC was more than 200 µg/mL in the data set with E. faecium ATCC 349; more than 200 µg/mL in the data set with E. coli ATCC 25019; more than 200 µg/mL in the data set with M. smegmatis ATCC607; 1.5 µg/mL (≈ 2.57 µM) in the data set on M. tuberculosis H37Rv; 2.58 µg/mL (≈ 4.42 µM) in data set [2]; more than 200 µg/mL with P. aeruginosa ATCC 27853. The “MurX enzyme inhibitory activity” value on MurX is recorded as “did not interfere with MurX”; at MurX (listed as 3), “did not exhibit MurX enzyme inhibitory activity even at high concentrations”. Besides, the “inhibition of menaquinone biosynthesis” value in the data set on menaquinone biosynthesis was “did not inhibit”. The “inhibition of DNA gyrase” value against DNA gyrase is recorded as “did not inhibit”. Besides, the “inhibition of Mtb serine/threonine kinase PKnA” value in data set [5] is listed as “did not inhibit”. Also, the “inhibition of Mtb serine/threonine kinase PknB” value in data set [6] is reported as “did not inhibit”.
